A short description of assay [1]: Antiproliferative activity against human HCT116 cells after 72 hrs by MTT assay. The class given is functional, cell-based. Particulars: HCT-116, 72 h. The method, boiled down:
(§1)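 Tumour cells were grown as monolayers in DMEM with 10 % FBS, 2 mM L-glutamine, penicillin and streptomycin at 37 °C under 5 % CO₂. Tenfold dilutions from 10^-8 to 10^-4 M were applied for 72 h, followed by MTT read at 570 nm. IC50 came from linear regression of percentage growth; at least two experiments, quadruplicate points.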

The nature of assay [2]: Antiproliferative activity against human H460 cells after 72 hrs by MTT assay. The format is functional, cell-based. Particulars: NCI-H460, 72 h. The method, boiled down:
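Tumour cells were grown as monolayers in DMEM with 10 % FBS, 2 mM L-glutamine, penicillin and streptomycin at 37 °C under 5 % CO₂. They were seeded at 3×10^4 cells/mL (HCT 116, H460) or 5×10^4 cells/mL (MCF-7). Tenfold dilutions from 10^-8 to 10^-4 M were applied for 72 h, followed by MTT read at 570 nm. IC50 came from linear regression of percentage growth; at least two experiments, quadruplicate points.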
Background: Tetrazolium assays rely on reduction of a dye to a coloured formazan, in cell work by metabolically active cells.

A short description of assay [3]: Antiproliferative activity against human MCF7 cells after 72 hrs by MTT assay. Particulars: MCF7, 72 h. The class given is functional, cell-based. The method, boiled down: as §1
The nature of assay [4]: Binding affinity to duplex calf thymus DNA assessed as change in melting temperature at drug/DNA ratio of 0.5 by spectrophotometric analysis. The method, boiled down:
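Calf-thymus DNA at 20 μM was heated with or without compound at 10 or 20 μM (drug/base-pair ratio 0.5 or 1) in BPE buffer (6 mM Na₂HPO₄, 2 mM NaH₂PO₄, 1 mM EDTA, pH 7.1). A260 was read every minute from 20 to 100 °C, rising 1 °C per min, and ΔTm was derived.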

Assay [5] is described as follows: Antiproliferative activity against human shGFP-fused HMLE cells after 72 hrs by MTT assay. The format is cell-based. The method, boiled down:
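HMLE-shGFP cells were kept in a 1:1 mix of DMEM + 10 % FBS with insulin, hydrocortisone and HuMEC medium at 37 °C, 5 % CO₂. Agents were given as tenfold dilutions from 10^-8 to 10^-4 M for 72 h, then MTT absorbance was read at 570 nm. IC50 was interpolated by linear regression of percentage growth; at least two experiments, each point in quadruplicate.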

Consider `CCCCNc1ccc2c(NCCCC)c(C#N)c3nc4ccccc4n3c2c1`, for which the IC50 was 7 µM in assay [1] (read-out: IC50); 7 µM in assay [1] (read-out: pIC50 (converted)); 4 µM in assay [2] (read-out: IC50); 4 µM in assay [2] (read-out: pIC50 (converted)); 5 µM in assay [3] (read-out: IC50); 5 µM in assay [3] (read-out: pIC50 (converted)).
Turning to `CCCN(CCC)c1ccc2c(N(CCC)CCC)c(C#N)c3nc4ccccc4n3c2c1`, the IC50 in assay [1] (read-out: IC50) was 14 µM; in assay [1] (read-out: pIC50 (converted)), 14 µM; in assay [2] (read-out: IC50), 29 µM; in assay [2] (read-out: pIC50 (converted)), 29 µM; in assay [3] (read-out: IC50), 21 µM; in assay [3] (read-out: pIC50 (converted)), 21 µM. Also, the ΔTm – broadly, the shift of the melting midpoint relative to a reference – in assay [4] stood at 0 °C.
With `CN1CCN(c2ccc3cc(C#N)c4nc5ccccc5n4c3c2)CC1`, the IC50 is 0.6 µM in assay [1] (read-out: IC50); 0.6 µM in assay [1] (read-out: pIC50 (converted)); 1 µM in assay [2] (read-out: IC50); 1 µM in assay [2] (read-out: pIC50 (converted)); 0.5 µM in assay [5]; 2 µM in assay [3] (read-out: IC50). Moreover, the IC50 in assay [3] (read-out: pIC50 (converted)) was 2 µM.
Take `CC1CN(c2ccc3c(N4CC(C)NC(C)C4)c(C#N)c4nc5ccccc5n4c3c2)CC(C)N1` (stereo unspecified): the IC50 was 0.4 µM in assay [1] (read-out: IC50); 0.4 µM in assay [1] (read-out: pIC50 (converted)); 0.8 µM in assay [2] (read-out: IC50); 0.8 µM in assay [2] (read-out: pIC50 (converted)); 0.2 µM in assay [5]; 1 µM in assay [3] (read-out: IC50). The IC50 in assay [3] (read-out: pIC50 (converted)) was 1 µM.
In the case of `CN1CCN(c2ccc3c(N4CCN(C)CC4)c(C#N)c4nc5ccccc5n4c3c2)CC1`, the IC50 in assay [1] (read-out: IC50) is 2 µM; in assay [1] (read-out: pIC50 (converted)), 2 µM; in assay [2] (read-out: IC50), 3 to 4 µM; in assay [2] (read-out: pIC50 (converted)) it was 4 µM; in assay [3] (read-out: IC50) it was 3 to 4 µM; in assay [3] (read-out: pIC50 (converted)) it was 3 µM.
For the compound `CCCCCN(CCCCC)c1ccc2c(N(CCCCC)CCCCC)c(C#N)c3nc4ccccc4n3c2c1`, the IC50 in assay [1] (read-out: IC50) is greater than 100 µM; in assay [1] (read-out: pIC50 (converted)) it was greater than 100 µM; in assay [2] (read-out: IC50) it was greater than 100 µM; in assay [2] (read-out: pIC50 (converted)) it was 500 µM; in assay [3] (read-out: IC50) it was greater than 100 µM; in assay [3] (read-out: pIC50 (converted)), greater than 100 µM.
As for `CCCCCCNc1ccc2cc(C#N)c3nc4ccccc4n3c2c1`, the IC50 in assay [1] (read-out: IC50), in assay [1] (read-out: pIC50 (converted)), in assay [2] (read-out: IC50), in assay [2] (read-out: pIC50 (converted)), in assay [3] (read-out: IC50) and in assay [3] (read-out: pIC50 (converted)) was 5 µM each time.
For the compound `COc1cccc2c1C(=O)c1c(O)c3c(c(O)c1C2=O)C[C@@](O)(C(=O)CO)C[C@@H]3O[C@H]1C[C@H](N)[C@H](O)[C@H](C)O1` [DOXORUBICIN], the figures for the IC50 in assay [2] (read-out: IC50) and in assay [5] were 0.03 µM and 0.01 µM, respectively.
Take `CCN(CC)c1ccc2c(N(CC)CC)c(C#N)c3nc4ccccc4n3c2c1`: the IC50 in assay [1] (read-out: IC50) is 16 µM; in assay [1] (read-out: pIC50 (converted)), 16 µM; in assay [2] (read-out: IC50) it was 25 µM; in assay [2] (read-out: pIC50 (converted)), 25 µM; in assay [3] (read-out: IC50), 22 µM; in assay [3] (read-out: pIC50 (converted)), 22 µM.
In the case of `CC(C)Nc1ccc2cc(C#N)c3nc4ccccc4n3c2c1`, the IC50 was 0.8 µM in assay [1] (read-out: IC50); 0.8 µM in assay [1] (read-out: pIC50 (converted)); 2 µM in assay [2] (read-out: IC50); 2 µM in assay [2] (read-out: pIC50 (converted)); 1 µM in assay [5]; 0.7 µM in assay [3] (read-out: IC50). Also, the IC50 in assay [3] (read-out: pIC50 (converted)) was 0.7 µM.
For the compound `CC(C)Nc1ccc2c(NC(C)C)c(C#N)c3nc4ccccc4n3c2c1`, the IC50 in assay [1] (read-out: IC50) was no less than 10 µM; in assay [1] (read-out: pIC50 (converted)), 10 µM; in assay [2] (read-out: IC50) it was 21 µM; in assay [2] (read-out: pIC50 (converted)), 21 µM; in assay [3] (read-out: IC50) it was 7 µM; in assay [3] (read-out: pIC50 (converted)) it was 7 µM.
For `CC1CN(c2c(C#N)c3nc4ccccc4n3c3ccccc23)CC(C)N1` (stereo unspecified), the IC50 in assay [1] (read-out: IC50) was 3 µM; in assay [1] (read-out: pIC50 (converted)) it was 3 µM; in assay [2] (read-out: IC50), 4 µM; in assay [2] (read-out: pIC50 (converted)), 4 µM; in assay [5], 3 µM; in assay [3] (read-out: IC50), 6 µM. Moreover, the IC50 in assay [3] (read-out: pIC50 (converted)) was 6 µM.
For the compound `CC(C)Nc1c(C#N)c2nc3ccccc3n2c2ccccc12`, the IC50 in assay [1] (read-out: IC50) was 13 µM; in assay [1] (read-out: pIC50 (converted)) it was 13 µM; in assay [2] (read-out: IC50), 5 µM; in assay [2] (read-out: pIC50 (converted)) it was 5 µM; in assay [3] (read-out: IC50) it was 20 µM; in assay [3] (read-out: pIC50 (converted)), 20 µM.
With `CC(C)CCNc1c(C#N)c2nc3ccccc3n2c2ccccc12`, the IC50 in assay [1] (read-out: IC50) is 5 µM; in assay [1] (read-out: pIC50 (converted)), 5 µM; in assay [2] (read-out: IC50), 2 µM; in assay [2] (read-out: pIC50 (converted)), 2 µM; in assay [3] (read-out: IC50), 4 µM; in assay [3] (read-out: pIC50 (converted)), 4 µM.
As to `N#Cc1c(N2CCCCC2)c2ccc(N3CCCCC3)cc2n2c1nc1ccccc12`, the IC50 in assay [1] (read-out: IC50) is 11 µM; in assay [1] (read-out: pIC50 (converted)), 11 µM; in assay [2] (read-out: IC50), 15 µM; in assay [2] (read-out: pIC50 (converted)), 15 µM; in assay [3] (read-out: IC50), 10 µM; in assay [3] (read-out: pIC50 (converted)) it was 10 µM. Moreover, the ΔTm in assay [4] was 0.7 °C.
On to `N#Cc1c(N2CCOCC2)c2ccc(N3CCOCC3)cc2n2c1nc1ccccc12`, for which the IC50 in assay [1] (read-out: IC50) is 11 µM; in assay [1] (read-out: pIC50 (converted)), 11 µM; in assay [2] (read-out: IC50), 18 µM; in assay [2] (read-out: pIC50 (converted)) it was 18 µM; in assay [3] (read-out: IC50), 9 µM; in assay [3] (read-out: pIC50 (converted)) it was 8.99 µM. Moreover, the ΔTm in assay [4] amounted to 0.5 °C.
As to `CC(C)CCNc1ccc2cc(C#N)c3nc4ccccc4n3c2c1`, the IC50 in assay [1] (read-out: IC50) is 3 µM; in assay [1] (read-out: pIC50 (converted)) it was 3 µM; in assay [2] (read-out: IC50), 4 µM; in assay [2] (read-out: pIC50 (converted)) it was 4 µM; in assay [5], 3 µM; in assay [3] (read-out: IC50), 2 µM. For the same compound, the IC50 in assay [3] (read-out: pIC50 (converted)) was 2 µM.
As to `CN1CCN(c2c(C#N)c3nc4ccccc4n3c3ccccc23)CC1`, the IC50 in assay [1] (read-out: IC50) is 3 µM; in assay [1] (read-out: pIC50 (converted)), 3 µM; in assay [2] (read-out: IC50), 4 µM; in assay [2] (read-out: pIC50 (converted)), 4 µM; in assay [3] (read-out: IC50) it was 3 µM; in assay [3] (read-out: pIC50 (converted)), 3 µM.
As for `CCCCCCNc1c(C#N)c2nc3ccccc3n2c2ccccc12`, the IC50 is 4 µM in assay [1] (read-out: IC50); 4 µM in assay [1] (read-out: pIC50 (converted)); 2 µM in assay [2] (read-out: IC50); 2 µM in assay [2] (read-out: pIC50 (converted)); 3 µM in assay [3] (read-out: IC50); 3 µM in assay [3] (read-out: pIC50 (converted)).
Turning to `CC(C)CNc1ccc2c(NCC(C)C)c(C#N)c3nc4ccccc4n3c2c1`, the IC50 is 2 µM in assay [1] (read-out: IC50); 2 µM in assay [1] (read-out: pIC50 (converted)); 3 µM in assay [2] (read-out: IC50); 3 µM in assay [2] (read-out: pIC50 (converted)); 2 µM in assay [3] (read-out: IC50); 2 µM in assay [3] (read-out: pIC50 (converted)).
In the case of `COc1cc([C@@H]2c3cc4c(cc3[C@@H](O[C@@H]3O[C@@H]5CO[C@@H](C)O[C@H]5[C@H](O)[C@H]3O)[C@H]3COC(=O)[C@H]23)OCO4)cc(OC)c1O` [ETOPOSIDE], the IC50 in assay [1] (read-out: IC50) was determined as 5 µM; in assay [2] (read-out: IC50), 0.1 µM; in assay [5], 0.4 µM; in assay [3] (read-out: IC50), 1 µM.
As for `CC(C)CCNc1ccc2c(NCCC(C)C)c(C#N)c3nc4ccccc4n3c2c1`, the IC50 in assay [1] (read-out: IC50) is 6 µM; in assay [1] (read-out: pIC50 (converted)), 6 µM; in assay [2] (read-out: IC50), 5 µM; in assay [2] (read-out: pIC50 (converted)), 5 µM; in assay [5], 6 µM; in assay [3] (read-out: IC50), 2 µM. In assay [3] (read-out: pIC50 (converted)), the IC50 was 2 µM.
Turning to `CCCCCCNc1ccc2c(NCCCCCC)c(C#N)c3nc4ccccc4n3c2c1`, the IC50 was greater than 100 µM in assay [1] (read-out: IC50); greater than 100 µM in assay [1] (read-out: pIC50 (converted)); greater than 100 µM in assay [2] (read-out: IC50); 500 µM in assay [2] (read-out: pIC50 (converted)); greater than 100 µM in assay [3] (read-out: IC50); greater than 100 µM in assay [3] (read-out: pIC50 (converted)).

Values taken from ChEMBL document CHEMBL3865821, “Amino substituted benzimidazo[1,2-a]quinolines: Antiproliferative potency, 3D QSAR study and DNA binding properties” (Eur J Med Chem, 2016).
